Data as given in ChEMBL document CHEMBL1150814, “Schizanrins [corrected] B, C, D, and E, four new lignans from Kadsura matsudai and their antihepatitis activities” (J Nat Prod, 2001).
In brackets after ≈: the same amount, converted by molar mass. Activity calls are given as the source filed them. No cut-off for these calls is given here.

Assays:
Hepatitis B virus [1] = assay: Antiviral activity against Hepatitis B virus infected in human MS-G2 cells assessed as inhibition of surface antigen secretion at 20 ug/ml after 3 days by ELISA; format: functional; parameters: scale not given: the % may be the effect or the level left
Outline: (§1)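 MS-G2 cells (HepG2 transfected with two copies of HBV genome, secreting virus) grown in RPMI-1640 with 10% fetal calf serum at 37 °C, 5% CO2. Seeded 3 × 10^5 cells/well, attached overnight, then given compound in DMSO (1, 5, 10, 20 μg/mL; DMSO ≤2.5 μL/mL; DMSO-only control). Media collected at 3 days. HBsAg and HBeAg measured by ELISA at 490 nm. % inhibition taken relative to control.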

Hepatitis B virus [2] = assay: Antiviral activity against Hepatitis B virus infected in human MS-G2 cells assessed as inhibition of surface antigen secretion at 10 ug/ml after 3 days by ELISA; format: functional; parameters: scale not given: the % may be the effect or the level left; outline: as §1
[3] = Cytotoxicity against human MS-G2 cells at 20 ug/ml by AST method; format: cell-based
Outline: (§2)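 Cell damage in compound-treated MS-G2 cultures was measured by aspartate transaminase (AST) kit. AST above 25 IU/L was taken as indicating cell damage or lysis.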

Hepatitis B virus [4] = assay: Antiviral activity against Hepatitis B virus infected in human MS-G2 cells assessed as inhibition of early antigen secretion at 10 ug/ml after 3 days by ELISA; format: functional; parameters: scale not given: the % may be the effect or the level left; outline: as §1
Hepatitis B virus [5] = assay: Antiviral activity against Hepatitis B virus infected in human MS-G2 cells assessed as inhibition of early antigen secretion at 20 ug/ml after 3 days by ELISA; format: functional; parameters: scale not given: the % may be the effect or the level left; outline: as §1
[6] = Cytotoxicity against human MS-G2 cells at 10 ug/ml by AST method; format: cell-based; outline: as §2
[7] = test system: Human immunodeficiency virus; assay: Antiviral activity against HIV replication in human H9 lymphocytes; format: functional, organism-based
H9 = assay: Cytotoxicity against human H9 cells; format: cell-based

Compound | Activity (Hepatitis B virus [1]) | Activity (Hepatitis B virus [2]) [%] | Activity [3] [IU/L] | Activity (Hepatitis B virus [4]) [%] | Activity (Hepatitis B virus [5]) | Activity [6] [IU/L] | Activity [7] | IC50 (H9) [µg/mL]
CCC(C)C(=O)O[C@H]1c2cc3c(c4c2C(C(=O)C(=O)OC)(CO4)/C(=C\C(=O)OC)C[C@@H](C)[C@H]1C)OCO3 (stereo partly specified) [TAIWANSCHIRIN A] | <25% | <25 | 14.8 | <25 | 43% | 14.1 | – | –
COC1=C(OC)C(=O)[C@]23COc4c5c(cc(c42)[C@H](OC(=O)/C=C/c2ccccc2)[C@H](C)[C@H](C)CC3=C1)OCO5 [SCHIARISANRIN D] | <25% | <25 | 22 | 27 | 42.9% | 20.1 | – | –
CCC(C)C(=O)O[C@@H]1c2cc3c(c(O)c2-c2c(cc(OC)c(OC)c2OC)C[C@@H](C)[C@H]1C)OCO3 (stereo partly specified) [SCHIZARIN B] | 54.9% | 42.6 | 15.5 | 40.7 | 42.1% | 17.6 | inactive | –
CC=C(C)C(=O)O[C@@H]1c2cc3c(c(O)c2-c2c(cc(OC)c(OC)c2OC)C[C@@H](C)[C@H]1C)OCO3 | Toxic | <25 | 47.8 | 25.8 | Toxic | 16.8 | inactive | –
COc1cc2c(c(OC)c1OC)-c1c(cc3c(c1O)OCO3)[C@@H](OC(=O)c1ccccc1)[C@H](C)[C@H](C)C2 [SCHIZARIN E] | Toxic | <25 | 44.3 | 31.8 | Toxic | 20.2 | inactive | 2.08 (≈ 4.11 µM)
CCCCCC(=O)O[C@@H]1c2cc3c(c(O)c2-c2c(cc(OC)c(OC)c2OC)C[C@@H](C)[C@H]1C)OCO3 [SCHIZARIN C] | Toxic | <25 | 35.9 | <25 | Toxic | 16 | inactive | –
